Results on four molecules are retold here after ChEMBL document CHEMBL1129251 (J Med Chem, 1996).

Experiment [1] concerns the target T1, Adrenergic receptor alpha-2 (Homo sapiens, UniProt P08913+P18825+P18089).
T1 sequence (P08913 whole entry): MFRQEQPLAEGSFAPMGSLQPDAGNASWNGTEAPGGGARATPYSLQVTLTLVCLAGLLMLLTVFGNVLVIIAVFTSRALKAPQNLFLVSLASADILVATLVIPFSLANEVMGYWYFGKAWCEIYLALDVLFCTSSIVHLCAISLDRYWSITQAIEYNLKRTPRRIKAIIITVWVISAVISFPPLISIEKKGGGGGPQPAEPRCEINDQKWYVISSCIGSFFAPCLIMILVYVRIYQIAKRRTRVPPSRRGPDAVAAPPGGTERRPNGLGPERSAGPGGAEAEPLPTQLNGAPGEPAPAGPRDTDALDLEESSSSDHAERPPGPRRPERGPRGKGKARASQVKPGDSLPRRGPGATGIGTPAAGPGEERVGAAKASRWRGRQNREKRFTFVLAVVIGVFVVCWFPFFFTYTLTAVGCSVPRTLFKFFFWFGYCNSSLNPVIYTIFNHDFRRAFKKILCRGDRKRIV
T1 sequence (P18825 whole entry): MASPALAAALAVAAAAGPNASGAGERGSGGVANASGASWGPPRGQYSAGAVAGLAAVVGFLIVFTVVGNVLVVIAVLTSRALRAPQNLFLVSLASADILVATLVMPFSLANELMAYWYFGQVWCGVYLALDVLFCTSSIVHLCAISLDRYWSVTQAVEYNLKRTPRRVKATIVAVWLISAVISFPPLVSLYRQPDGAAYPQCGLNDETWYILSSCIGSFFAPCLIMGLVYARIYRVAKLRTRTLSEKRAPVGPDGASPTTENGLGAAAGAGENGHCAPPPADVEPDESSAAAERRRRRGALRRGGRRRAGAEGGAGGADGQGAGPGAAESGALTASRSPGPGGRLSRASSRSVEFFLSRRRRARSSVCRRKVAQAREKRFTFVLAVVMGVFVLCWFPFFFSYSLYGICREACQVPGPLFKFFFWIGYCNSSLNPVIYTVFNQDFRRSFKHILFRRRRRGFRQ
T1 sequence (P18089 whole entry): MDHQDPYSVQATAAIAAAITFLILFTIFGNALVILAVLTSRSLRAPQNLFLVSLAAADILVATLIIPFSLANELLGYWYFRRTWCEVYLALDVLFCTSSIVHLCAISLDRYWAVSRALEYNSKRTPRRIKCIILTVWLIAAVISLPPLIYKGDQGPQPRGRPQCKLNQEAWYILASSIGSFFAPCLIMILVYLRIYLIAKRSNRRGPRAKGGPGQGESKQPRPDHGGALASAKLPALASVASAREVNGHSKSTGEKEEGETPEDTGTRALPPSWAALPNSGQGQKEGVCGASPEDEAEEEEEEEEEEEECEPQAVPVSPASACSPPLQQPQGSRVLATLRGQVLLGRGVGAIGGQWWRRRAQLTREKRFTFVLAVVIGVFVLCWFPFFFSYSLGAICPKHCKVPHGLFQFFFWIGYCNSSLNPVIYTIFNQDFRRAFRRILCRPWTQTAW
Nature of the experiment: Alpha-2 adrenergic receptor antagonistic activity in human blood platelets. Type of experiment: functional, tissue-based. The essentials: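 Human platelet-rich plasma pretreated with 1 mM aspirin. Inhibitor at various concentrations added 1 min before epinephrine (30-100 µM).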

Experiment [2] is described as follows: Selectivity ratio of Ki of alpha-1 adrenergic receptor to alpha-2 receptor.
The target of experiment [3] is T2, Adrenergic receptor alpha-2 (Rattus norvegicus, UniProt P22086+P19328+P22909).
T2 sequence (P22086 whole entry): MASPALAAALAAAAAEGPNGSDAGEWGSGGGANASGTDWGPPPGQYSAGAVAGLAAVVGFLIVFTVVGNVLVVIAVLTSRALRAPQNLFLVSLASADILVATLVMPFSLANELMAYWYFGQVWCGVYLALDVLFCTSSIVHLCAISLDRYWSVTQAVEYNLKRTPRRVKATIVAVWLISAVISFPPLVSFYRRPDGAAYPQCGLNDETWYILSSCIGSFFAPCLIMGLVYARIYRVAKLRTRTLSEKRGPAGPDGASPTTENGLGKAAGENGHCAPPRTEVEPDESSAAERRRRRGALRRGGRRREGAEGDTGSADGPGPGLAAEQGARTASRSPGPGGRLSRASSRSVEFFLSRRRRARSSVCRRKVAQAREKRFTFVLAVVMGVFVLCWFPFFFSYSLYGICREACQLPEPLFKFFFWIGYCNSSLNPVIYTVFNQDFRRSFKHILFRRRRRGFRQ
T2 sequence (P19328 whole entry): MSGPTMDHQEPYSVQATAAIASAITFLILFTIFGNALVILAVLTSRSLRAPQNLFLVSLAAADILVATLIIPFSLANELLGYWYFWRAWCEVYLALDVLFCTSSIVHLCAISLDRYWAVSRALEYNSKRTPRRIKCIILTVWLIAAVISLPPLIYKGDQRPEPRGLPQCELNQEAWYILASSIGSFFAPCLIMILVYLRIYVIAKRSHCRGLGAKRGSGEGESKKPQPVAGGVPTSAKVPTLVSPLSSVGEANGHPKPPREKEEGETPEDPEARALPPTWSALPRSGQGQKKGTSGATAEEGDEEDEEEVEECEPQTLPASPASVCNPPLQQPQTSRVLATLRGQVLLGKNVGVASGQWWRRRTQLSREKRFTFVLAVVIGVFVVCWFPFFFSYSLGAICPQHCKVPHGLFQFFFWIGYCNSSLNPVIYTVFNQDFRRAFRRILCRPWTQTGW
T2 sequence (P22909 whole entry): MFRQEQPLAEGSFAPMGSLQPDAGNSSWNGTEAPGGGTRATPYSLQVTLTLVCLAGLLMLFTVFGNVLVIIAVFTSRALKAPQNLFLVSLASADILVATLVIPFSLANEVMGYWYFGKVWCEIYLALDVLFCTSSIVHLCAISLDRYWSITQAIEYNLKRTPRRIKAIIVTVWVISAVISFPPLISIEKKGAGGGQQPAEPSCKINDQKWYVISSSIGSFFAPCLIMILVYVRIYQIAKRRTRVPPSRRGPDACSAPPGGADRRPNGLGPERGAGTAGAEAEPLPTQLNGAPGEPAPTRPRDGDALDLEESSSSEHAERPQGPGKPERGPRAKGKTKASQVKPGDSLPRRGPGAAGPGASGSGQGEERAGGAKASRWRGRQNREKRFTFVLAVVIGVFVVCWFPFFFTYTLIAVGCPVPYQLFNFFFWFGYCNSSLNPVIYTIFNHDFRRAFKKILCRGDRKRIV
The experiment can be described thus: Alpha-2 adrenergic receptor binding affinity was tested against membrane preparations of rat brain using 0.2 nM [3H]rauwolscine as radioligand. The essentials:
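Rat frontal cortex membranes at about 500 µg/mL protein, labelled with [3H]rauwolscine in Tris buffer pH 7.4 containing 10 mM EDTA. Nonspecific binding set by 10 µM phentolamine. 30 °C for 30 min, then filtration and scintillation counting, in triplicate.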

One may read the IC50 as the midpoint of a concentration-inhibition curve. Regarding `c1ccc2c3c(ccc2c1)CCCC3c1c[nH]cn1` (centres undefined), the IC50 in experiment [1] was 97.7 µM. In other words, the double-digit micromolar range.
As a reminder, the Ki is the equilibrium dissociation constant of an inhibitor or competing ligand from its target. High values mean lower affinity, low ones higher affinity. In experiment [1], `C/C=C(\c1c[nH]cn1)c1cccc2ccccc12` showed an IC50 of 215.4 µM. Also, in experiment [2], the Ratio is 0.03. In experiment [3], this molecule yielded an inhibition constant Ki of 1.89 µM.
`c1cc2c3c(cccc3c1)C(c1c[nH]cn1)CC2` (centres undefined) yielded an IC50 in experiment [1] of 14.3 µM. For the same molecule, in experiment [2], the Ratio stood at 1.67. This molecule also registered a Ki in experiment [3] of 0.033 µM.
In the case of `CC(c1c[nH]cn1)c1cccc2ccccc12` (centres undefined), the Ratio in experiment [2] was determined as 17.2. In addition, the Ki in experiment [3] worked out at 0.013 µM.
